Measured values reported in ChEMBL document CHEMBL1142730, “Design of HIV-1 protease inhibitors active on multidrug-resistant virus” (J Med Chem, 2005).
In brackets after ≈: the same amount, converted by molar mass.

What was measured:
[1] = target: T1, Human immunodeficiency virus type 1 protease (Human immunodeficiency virus 1, UniProt Q72874); experiment: (§1) Binding affinity against HIV-1 protease
[2] = species: Rattus norvegicus; experiment: In vitro metabolic stability value after 30 min of incubation with liver microsomes of rat was determined; assay type: functional; settings: Microsome
Method in brief: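 Compound at 10 µM incubated at 37 °C with dog, human or rat liver microsomes. Residual parent compound quantified directly by LC-MS. Value is percent parent remaining after 30 min.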

[3] = tested on: Human immunodeficiency virus 1; experiment: Toxicity value against wild type HIV-1 IIIB was determined; assay type: functional
Method in brief: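 MT4 cells (150 000 cells/mL) mock-infected, run in parallel with HIV-infected cultures over an identical compound concentration range. Incubated 3 days at 37 °C, 5% CO₂. Reduced expression of the […] GFP reporter serves as the toxicity marker.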

[4] = tested on: Human immunodeficiency virus 1; experiment: Protease inhibitory activity against HIV-1 r13025 mutant strain was determined; assay type: functional, organism-based
[5] = tested on: Human immunodeficiency virus 1; experiment: Protease inhibitory activity against HIV-1 r13034 mutant strain was determined; assay type: functional, organism-based
[6] = tested on: Human immunodeficiency virus 1; experiment: Protease inhibitory activity against HIV-1 r13363 mutant strain was determined; assay type: functional, organism-based
[7] = tested on: Human immunodeficiency virus 1; experiment: Protease inhibitory activity against HIV-1 GSS004421 mutant strain was determined; assay type: functional, organism-based
[8] = tested on: Human immunodeficiency virus 1; experiment: Protease inhibitory activity against wild type HIV-1 IIIB was determined; assay type: functional, organism-based
[9] = tested on: Caco-2; experiment: In vitro increase in apparent permeability from apical to basolateral was determined in Caco-2 (human colon carcinoma) cells; assay type: functional, cell-based
Method in brief: (§2)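 Caco-2 monolayer apparent permeability measured apical-to-basolateral and basolateral-to-apical; reported as Papp in cm/s (×10⁶).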

[10] = tested on: Caco-2; experiment: In vitro increase in apparent permeability from basolateral to apical was determined in Caco-2 (human colon carcinoma) cells; assay type: functional, cell-based; method in brief: as §2
[11] = Maximum plasma concentration value in wistar rat was determined at a dosage of 20 mg/kg; assay type: ADME, organism-based; set-up: dose 20 mg/kg
Method in brief: (§3)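 Wistar rats, single-dose study at 20 mg/kg, compound formulated in PEG400. Plasma Cmax, Tmax, t1/2 and AUC determined.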

[12] = In vivo area under the concentration time curve value in wistar rat was determined at a dosage of 20 mg/kg; assay type: ADME, organism-based; set-up: dose 20 mg/kg; method in brief: as §3
[13] = In vivo time to reach maximum plasma concentration value in wistar rat was determined at a dosage of 20 mg/kg; assay type: ADME, organism-based; set-up: dose 20 mg/kg; method in brief: as §3
[14] = In vivo half life value in wistar rat was determined at a dosage of 20 mg/kg; assay type: ADME, organism-based; set-up: dose 20 mg/kg; method in brief: as §3
[15] = In vitro solubility at was determined; pH=5; assay type: ADME
Method in brief: (§4)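 Aqueous solubility measured at pH 5 and pH 7, expressed in […].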

[16] = In vitro solubility at was determined; pH=7; assay type: ADME; method in brief: as §4
[17] = Maximum plasma concentration value in dog was determined at a dosage of 20 mg/kg; assay type: ADME, organism-based, Canis lupus familiaris; set-up: dose 20 mg/kg
Method in brief: (§5)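 Oral dosing in dog at 20 mg/kg, coadministered with ritonavir. Compound given as a solution in PEG400 or in 40% w/v hydroxypropyl-β-cyclodextrin with 2% citric acid. Plasma Cmax, Tmax, t1/2 and AUC determined.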

[18] = In vivo half life value in dog was determined at a dosage of 20 mg/kg; assay type: ADME, organism-based, Canis lupus familiaris; set-up: dose 20 mg/kg; method in brief: as §5
[19] = target: T1, Human immunodeficiency virus type 1 protease; experiment: as §1; remark: listed apart in the source
Method in brief: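 Isothermal titration calorimetry by displacement: the protease was pre-titrated with acetylpepstatin (300 µM) as the weaker binder, then the inhibitor (125 or 200 µM in the syringe) was injected to saturation into protease (9–21 µM). Buffer was 10 mM sodium acetate pH 5.0, 2% DMSO, 2 mM TCEP. Heats of dilution were subtracted, and each run was done at least twice.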

[20] = In vivo area under the concentration time curve value in dog was determined at a dosage of 20 mg/kg; assay type: ADME, organism-based, Canis lupus familiaris; set-up: dose 20 mg/kg; method in brief: as §5
[21] = In vivo time to reach maximum plasma concentration value in dog was determined at a dosage of 20 mg/kg; assay type: ADME, organism-based, Canis lupus familiaris; set-up: dose 20 mg/kg; method in brief: as §5

Compound	Metabolic stability [2] [%]	pCC50 [3]	pEC50 [4]	pEC50 [5]	pEC50 [6]	pEC50 [7]	EC50 [8] [nM]	Papp [9] [×10⁻⁶ cm/s]	Papp [10] [×10⁻⁶ cm/s]	Cmax [11] [ng/mL]	AUC [12] [ng·h/mL]	Tmax [13] [h]	further results
CC(C)CN(CC(O)C(Cc1ccccc1)NC(=O)OC1CCOC1)S(=O)(=O)c1ccc(N)cc1 (stereo not drawn)													Kd [1]: 0.4 nM
CC(C)CN(C[C@@H](O)[C@H](Cc1ccccc1)NC(=O)O[C@H]1CO[C@H]2OCC[C@H]21)S(=O)(=O)c1ccc2nc(N)oc2c1	90	< 4.49	8.21	8.19	7.6	8.06	11.7	3.8	23.8	260	448	1	half-life [14]: 1.6 h
CNc1nc2ccc(S(=O)(=O)N(CC(C)C)C[C@@H](O)[C@H](Cc3ccccc3)NC(=O)O[C@H]3CO[C@H]4OCC[C@H]43)cc2o1	70	< 4.49	8.13	8.61	7.5	8.07	2	17.6	24	927	1200	1.4	solubility [15]: 10 µg/mL (≈ 16.6 µM); solubility [16]: < 10 µg/mL; Cmax [17]: 986 ng/mL; half-life [18]: 0.9 h; Kd [19]: 0.9 nM; AUC [20]: 2030 ng·h/mL; Tmax [21]: 2 h
